The species entered for test [1] is Rattus norvegicus. Put plainly: (§1) Percent control of serum cholesterol in cholesterol. The format is functional. Details: concentration or dose not given beside the values. The method in brief: (§2)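 Male Sprague-Dawley rats (100–110 g), groups of 10, fed synthetic diet with 1% cholesterol; compound mixed into diet to give the stated daily dose (mg/kg) for 7 days. Serum from jugular bleed under anesthesia; VLDL+LDL separated from HDL by PEG-8000 precipitation in glycine buffer pH 9; values expressed as % of cholesterol-fed control; one-way design, LSD comparison.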

Test [2] is filed under the species Rattus norvegicus. Put plainly: (§3) Serum lipoprotein cholesterol fed rats dieted or both weeks, after two weeks. The format is functional, organism-based. Put shortly: (§4)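 Rats fed 1% cholesterol diet for one week, then for a second week the same diet with inhibitor in feed at 20 mg/kg/day, or the synthetic diet without cholesterol. 5 rats per group. Serum HDL, VLDL/LDL (PEG-8000 precipitation, glycine pH 9) and total cholesterol measured at day 7 and […].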

Test [3] addresses T1, Sterol O-acyltransferase 1 (Rattus norvegicus) (UniProt O70536).
T1 sequence (whole entry): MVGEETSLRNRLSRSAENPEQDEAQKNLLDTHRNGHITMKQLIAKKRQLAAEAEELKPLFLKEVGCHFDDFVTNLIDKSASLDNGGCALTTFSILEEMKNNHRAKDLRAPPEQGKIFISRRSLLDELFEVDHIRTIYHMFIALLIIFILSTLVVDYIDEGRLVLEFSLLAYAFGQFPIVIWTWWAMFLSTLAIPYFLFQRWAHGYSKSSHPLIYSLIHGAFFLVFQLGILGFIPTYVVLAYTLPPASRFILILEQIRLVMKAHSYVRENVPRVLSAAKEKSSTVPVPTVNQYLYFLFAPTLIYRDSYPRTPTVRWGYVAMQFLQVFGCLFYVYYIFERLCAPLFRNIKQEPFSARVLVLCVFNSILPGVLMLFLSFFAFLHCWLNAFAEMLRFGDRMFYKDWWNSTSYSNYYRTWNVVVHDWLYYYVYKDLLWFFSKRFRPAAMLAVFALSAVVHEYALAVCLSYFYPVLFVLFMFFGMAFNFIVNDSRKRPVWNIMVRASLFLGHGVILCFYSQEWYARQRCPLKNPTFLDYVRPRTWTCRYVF
Put plainly: (§5) Serum lipoprotein cholesterol diet containing ACAT inhibitor, after one week. The format is functional. Put shortly:
as §4

For test [4], the species on record is Rattus norvegicus. Kind of test: (§6) The compound was tested for % control of serum cholesterol in cholesterol. The format is functional. Put shortly:
as §2

The species named for test [5] is Rattus norvegicus. The test is described as §6. The format is functional. The method in brief:
as §2
The source holds these as a separate data set.

The species entered for test [6] is Rattus norvegicus. Kind of test: Serum lipoprotein cholesterol fed rats dieted for both weeks, after one week. The format is functional, organism-based. Put shortly: as §4
Test [7] concerns Rattus norvegicus. Kind of test: The compound was tested for % absorption of cholesterol in Cholesterol-Fed rats dosed at 20 mg/kg of body weight per day. The format is functional, organism-based. Details: dose 20 mg/kg. The method in brief:
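Zilversmit dual-isotope plasma ratio method in rats fed cholesterol diet ± compound in feed at 20 mg/kg/day. After one week, [3H]cholesterol given iv and [14C]cholesterol by oral gavage. Blood sampled on days 4, 7 and 9 after label; % oral cholesterol absorbed averaged over the 3 days per rat; one-way design.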

Test [8] is filed under the species Rattus norvegicus. Described as §6. The format is functional. Put shortly: as §2
This is another data set of the same source.

Test [9] addresses T1, Sterol O-acyltransferase 1 (Rattus norvegicus). The description is as §5. It is filed as functional. Put shortly: as §4
This is another data set of the same source.

For test [10] the target is unchanged. Kind of test: (§7) Serum lipoprotein cholesterol in Cholesterol-fed rats Treated with ACAT inhibitor, after two weeks. It is filed as functional. Put shortly:
as §4

The species entered for test [11] is Rattus norvegicus. Kind of test: (§8) Serum lipoprotein cholesterol fed rats dieted or both weeks, after one week. The format is functional, organism-based. Put shortly: as §4
Test [12] deals with T1, Sterol O-acyltransferase 1 (Rattus norvegicus). Kind of test: (§9) Serum lipoprotein cholesterol in Cholesterol-fed rats Treated with ACAT inhibitor, after one week. It is filed as functional. Put shortly:
as §4

The target is the same in test [13]. Described as §9. The format is functional. Put shortly: as §4
This is another data set of the same source.

Test [14] has the same target. Kind of test: (§10) Serum lipoprotein cholesterol diet containing ACAT inhibitor, after two weeks. The format is functional. The method in brief: as §4
The target is the same in test [15]. Described as §5. The format is functional. The method in brief: as §4
The source holds these as a separate data set.

The species named for test [16] is Rattus norvegicus. The description is as §1. The format is functional. Details: concentration or dose not given beside the values. The method in brief:
as §2
The source holds these as a separate data set.

The species entered for test [17] is Rattus norvegicus. Described as §8. It is filed as functional, organism-based. Put shortly: as §4
This is another data set of the same source.

For test [18], the target named is T2, Sterol O-acyltransferase 1 (Rattus norvegicus, UniProt O70536).
T2 sequence (O70536 whole entry): T1 sequence (whole entry)
Put plainly: In vitro inhibition of Fu5AH acyl coenzyme A:cholesterol acyltransferase.

Test [19] has as its target T1, Sterol O-acyltransferase 1 (Rattus norvegicus). The test is described as §7. It is filed as functional. The method in brief:
as §4
The source holds these as a separate data set.

For test [20] the target is unchanged. Put plainly: The compound was tested for Serum Lipoprotein cholesterol- (HDL) (mg/dL) concentrations in Cholesterol-fed rats Treated with ACAT inhibitor. It is filed as functional. The method in brief: as §4
Test [21] shares this target. Kind of test: The compound was tested for Serum Lipoprotein cholesterol- (total) (mg/dL) concentrations in Cholesterol-fed rats Treated with ACAT inhibitor. The format is functional. The method in brief:
as §4

Test [22] has the same target. The test is described as §7. It is filed as functional. The method in brief:
as §4
This is another data set of the same source.

The species named for test [23] is Rattus norvegicus. Described as §3. It is filed as functional, organism-based. The method in brief: as §4
The source holds these as a separate data set.

Test [24] is filed under the species Rattus norvegicus. Described as §6. The format is functional. Put shortly: as §2
The source holds these as a separate data set.

The species named for test [25] is Rattus norvegicus. The description is as §6. It is filed as functional. Put shortly: as §2
The source holds these as a separate data set.

Test [26] addresses T1, Sterol O-acyltransferase 1 (Rattus norvegicus). Kind of test: Inhibition of Fu5AH Acyl coenzyme A:cholesterol acyltransferase at the concentration of 10 ug/mL.
For test [27] the target is unchanged. Described as §9. The format is functional. The method in brief: as §4
The source holds these as a separate data set.

For test [28] the target is unchanged. Put plainly: The compound was tested for Serum Lipoprotein cholesterol- (VLDL+LDL) (mg/dL) concentrations in Cholesterol-fed rats Treated with ACAT inhibitor. The format is functional. The method in brief:
as §4

Test [29] is filed under the species Rattus norvegicus. Put plainly: Serum lipoprotein cholesterol fed rats dieted for both weeks, after two weeks. It is filed as functional, organism-based. Put shortly:
as §4

For test [30], the species on record is Rattus norvegicus. Described as §1. The format is functional. On the set-up: concentration or dose not given beside the values. Put shortly:
as §2
The source holds these as a separate data set.

The species entered for test [31] is Rattus norvegicus. The description is as §6. It is filed as functional. The method in brief: as §2
This is another data set of the same source.

The target of test [32] is T1, Sterol O-acyltransferase 1 (Rattus norvegicus). The test is described as §10. The format is functional. The method in brief: as §4
This is another data set of the same source.

The species entered for test [33] is Rattus norvegicus. The description is as §6. The format is functional. The method in brief:
as §2
The source holds these as a separate data set.

The species entered for test [34] is Rattus norvegicus. The description is as §6. It is filed as functional. The method in brief: as §2
This is another data set of the same source.

Usually IC50 stands for the midpoint of a concentration-inhibition curve. What is called inhibition is the relative decrease from the control value, in per cent.

Consider `O=C(Cn1c2c(c(=O)n3nc(-c4ccc(Cl)cc4)cc13)CN(C1CCCCC1)C2=O)c1ccccc1`, for which the Control in test [1] is 134%; in test [4] it was 84%; in test [5], 37%; in test [8], 32%; in test [16], 85%; in test [24] it was 141%. The Control stood at 130% in test [25], 40% in [30] and 81% in test [31]. The Serum lipoprotein cholesterol turned out to be 52.2 in [2]; 184 in [3]; 146 in test [6]; 119 in [9]; 50.3 in test [10]; 77.8 in [11]. The Serum lipoprotein cholesterol in [12] came to 182; in [13], 52.9; in test [14], 108; in test [15], 65.8; in [17] it was 68.8; in [19] it was 56.1. Besides, the Serum lipoprotein cholesterol in [20] is 76.4; in [21], 118; in [22], 106; in [23], 91.9; in test [27], 130; in [28], 41.8. Moreover, the figures for the Serum lipoprotein cholesterol in test [29] and in [32] were 144 and 32.6, respectively. In addition, the Absorption in test [7] came out at 27%. In [18], the concentration for half-maximal inhibition (IC50) was 2.99 µM. Further, the inhibition in test [26] amounted to 85%.

Turning to `CC1CCCC(N2Cc3c(n(CC(=O)c4ccccc4)c4cc(-c5ccccc5)nn4c3=O)C2=O)C1C` (stereo not drawn), the Control was 122% in test [1]; 83% in test [4]; 70% in test [5]; 62% in [8]; 89% in [16]; 109% in [24]. Further, the values for the Control in test [25], in test [30] and in [31] were 105%, 59% and 86%, respectively. In test [18], this molecule had an IC50 of 6.67 µM. The molecule also returned an inhibition in [26] of 79%.

For the molecule `C=CCCCCn1c2c(c(=O)n3nc(-c4ccccc4)cc13)CN(C1CCCCC1)C2=O`, the values for the Control in test [33], in [5] and in test [34] were 95%, 79% and 114%, respectively. In test [18], this molecule gave a half-inhibitory concentration (IC50) of 10.2 µM. This molecule also yielded an inhibition in test [26] of 93%.

The record behind these values is ChEMBL document CHEMBL1125881, “Synthesis and hypocholesterolemic activity of 6,7-dihydro-4H-pyrazolo[1,5-a]pyrrolo[3,4-d]pyrimidine-5,8-diones, novel inhibitors of acylCoA:cholesterol O-acyltransferase” (J Med Chem, 1991).
